Data on 20 sequences can be found in the EternaBench riboswitch data.

In the data set the test system is MS2 coat protein. The data set can be described thus: apparent Kd, MS2 coat protein; higher = weaker binding; RNA-MaP array; FMN 200 µM where present. Summed up: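 The apparent Kd is the median of filtered binding-curve fits, one per cluster, to green signal normalised to red-channel RNA signal and control-cluster median Fmax. The clusters were on Illumina sequencing chips, and stalled E. coli RNA polymerase had transcribed the designs on them. Titration used SNAP-549-labelled MS2 coat protein from 0.7 or 1.5 nM, doubling to 3 µM, without and then with constant ligand, in 100 mM Tris-HCl pH 7.5, 80 mM KCl, 4 mM MgCl2, BSA, DTT, yeast tRNA and Tween-20.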

Setting [1] is: designed as: OFF switch for flavin mononucleotide, no ligand.
The mark [2] stands for this setting: ligand present: flavin mononucleotide, designed as: OFF switch for flavin mononucleotide.
Where [3] appears, read: designed as: ON switch for flavin mononucleotide, no ligand.
Setting [4] is: ligand present: flavin mononucleotide, designed as: ON switch for flavin mononucleotide.

“GUAGAGUAAGGAUAUCGUGAAUAGGAUAGAAUGGUUAGAAACGAGAAGGUACAUGAGGAUCACCCAUGUAAUGU”: the “apparent Kd” value is, setting by setting: under setting [1], 20.7 nM; under setting [2], 21.3 nM.

For the sequence “GGAACGAUCAUCAUUGAACAUGAGGAUCACCCAUGUACGAUGUAGGAUAUAUACCCGGUCAAGGUAUAGAAGGACAGGGUACAG”, the “apparent Kd” value under setting [1] stood at 18.6 nM and the “apparent Kd” value under setting [2] came out at 55.4 nM.

As for “CCGCGCGCGCGAGGAUAUCUAUAUCCAACAUGAGGAUCACCCAUGUUGAGGAUCACCCAUGUAAAGGAGAAGGCGCGCGCGCGG”, the “apparent Kd” value is 44.8 nM under setting [3] and 15.8 nM under setting [4].

“UUGCCUCAGAACAUGAGGAUCACCCAUGUGCUGCGGGCAACGUAGGAUAUGAUGGUAUGAUACCGUCAGAAGGAUGAUGGUACC”: the “apparent Kd” value under setting [3] was 5.86 nM and the “apparent Kd” value under setting [4] stood at 5.32 nM.

Turning to “CGUUGACAUGAGGAUCACCCAUGUCAGAUUUGGUCAGGAUAUGGUGUGGUUUGGCUAUUGCCAGAAGGGACGUUUG”, the “apparent Kd” value under setting [3] was determined as 92.1 nM and the “apparent Kd” value under setting [4] turned out to be 58.5 nM.

As for “GCGUACAUAUCAGGAUAUCAUUGAAUGGAUUAACUCAGUGAAUACAUGAGGAUCACCCAUGUUCUUGAGAAGGGAUUACUACGC”, the “apparent Kd” value came out at 21 nM under setting [1] and 96.5 nM under setting [2].

“UAUAUAUAGUAAGGAUAUGUAUUAAUUUAAUAAACAGAAGGUACUGACAUGAGGAUCACCCAUGUUUUAGUGUGGGCAUGUAGA”: the “apparent Kd” value came out at 98 nM under setting [1] and 140 nM under setting [2].

Turning to “GGCAAGUCAGGAUAUGCGAAGUCAGGACACACACUGACGAAGCAGAAGGGACAUGAGGAUCACCCAUGUAAGCC”, the “apparent Kd” value runs as follows: under setting [1], 31.9 nM; under setting [2], 19.9 nM.

In the case of “UCAUGGAAGUAGAAGGGUAAUAUAUUAGAUUUUACUAUUAGAUGUAGAUAUACAGGAUAUGCGAACAUGAGGAUCACCCAUGUG”, the “apparent Kd” value by setting is: under setting [1], 62.7 nM; under setting [2], 35.6 nM.

Take “AAAGAACUAGGAUAUACAUGAGGAUCACCCAUGUGCAGCUUAACGGCUCACACCUUAUGUAGAAGGAGUGACCG”: the “apparent Kd” value is, setting by setting: under setting [1], 16 nM; under setting [2], 19.3 nM.

As to “CUAAAUCAUGUAGGAUAUGCGUGGCGAAGCUAUGCAGAAGGACAUGAGGAUCACCCAUGUCUUUCCGUCUGCGUACAGACGGAA”, the “apparent Kd” value runs as follows: under setting [1], 28.6 nM; under setting [2], 282 nM.

In the case of “GACACGUAAGGAUAUUGAGGGUAGAUGUGAGUCUAGCCCGGCAAGAAGGUACAUGAGGAUCACCCAUGUCCCGG”, the “apparent Kd” value is, setting by setting: under setting [1], 13.6 nM; under setting [2], 17 nM.

“UUACUAUUACAGAAGGUUAAAUAAUAUAUAAAUGAAGGAUAUGUGACAUGAGGAUCACCCAUGUUUCACCCACAUGAGGAUCAU”: the “apparent Kd” value is, setting by setting: under setting [1], 8.62 nM; under setting [2], 7.41 nM.

For the sequence “UGUAAAAUUGAUCCUGCAAGUACAUGAGGAUCACCCAUGUGCUAGGAUAUCGCGCAGCUAAAGUCCGAGAAGGAGCACAAUGUA”, the “apparent Kd” value reads like this: under setting [1], 32.3 nM; under setting [2], 95.6 nM.

With “AUCUAGUCAGGAUAUACGAACCGAUGAAUCGGACGGAACGAACAUGAGGAUCACCCAUGUAGAAGGGACACUCA”, the “apparent Kd” value was determined as 162 nM under setting [1] and 163 nM under setting [2].

For “AUCAACUCGUCAGGAUAUACGUCACUGCGUCAGCAGUGUGGUAAGAUCACAUGAGGAUCACCCAUGUAGAAGGGACGAGCUGAU”, the “apparent Kd” value under setting [1] came to 12.5 nM and the “apparent Kd” value under setting [2] was 269 nM.

In the case of “GGGUACAUCGGAGGAUAUCAUGUGUAAACAUGAGGAUCACCCAUGUCGUACGAGAGUACGGAGAUUGAGAAGGCCGAUGUACCG”, the “apparent Kd” value was 86.7 nM under setting [3] and 16.6 nM under setting [4].

As for “CGCUAAUAAAUAGUAAUAAAAGUACAGGAUAUGUUACAUGAGGAUCACCCAUGUAUUGGGUAAGAACAGAAGGGUAUAUUAGCG”, the “apparent Kd” value was found to be 153 nM under setting [1] and 115 nM under setting [2].

Consider “ACAUGAGGAUCACCCAUGUAUUACAUGGUUAAGUUUAUUAACAGAAGGCGAAAUUACCACUUUUUCGAGGAUAUGUAUUCUAUA”, for which the “apparent Kd” value is, setting by setting: under setting [1], 38.2 nM; under setting [2], 52.7 nM.

With “UAAUUAAGUGUGAGGAUAUGCUGGUCCUUGGAUCAGCAGAAGGCACAUGAGGAUCACCCAUGUAAUAUAUUUAU”, the “apparent Kd” value was 97.4 nM under setting [1] and 493 nM under setting [2].

In general, apparent Kd refers to the concentration giving half-maximal binding under the conditions of the assay.
